Active and inactive are the calls of the source. No cut-off for these calls is given here.
Assays:
Salmonella typhimurium [1] = assay: Inhibition of Trp-P-1-induced SOS response to alteration in DNA synthesis in Salmonella Typhimurium TA1535 carrying pSK1002 containing umuC'-lacZ fused gene; format: functional, Salmonella enterica subsp. enterica serovar Typhimurium; conditions: Salmonella enterica, read-out: ID50 (the source's name)
Summary of the method: (§1)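 S. typhimurium TA1535/pSK1002 (umuC′-′lacZ fusion on the plasmid). The overnight culture was diluted 50-fold in fresh TGA medium and grown at 37 °C to A600 0.25-0.30. SOS induction was read as β-galactosidase activity in Miller units. The S9 mix used rat liver S9 (phenobarbital/5,6-benzoflavone-pretreated males) with G-6-P, NADH and NADPH cofactors.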

Salmonella typhimurium [2] = assay: Antimutagenic activity in Salmonella Typhimurium TA1535 carrying pSK1002 containing umuC'-lacZ fused gene assessed as suppression of furyfuramide-induced SOS response to alteration in DNA synthesis measured by beta-galactosidase activity by Umu test; format: functional, organism-based; conditions: Salmonella enterica subsp. enterica serovar Typhimurium; summary of the method: as §1
Salmonella typhimurium [3] = assay: Antimutagenic activity in Salmonella Typhimurium TA1535 carrying pSK1002 containing umuC'-lacZ fused gene assessed as suppression of Trp-P-1-induced SOS response to alteration in DNA synthesis measured by beta-galactosidase activity by Umu test; format: functional, organism-based; conditions: Salmonella enterica subsp. enterica serovar Typhimurium; summary of the method: as §1
Salmonella typhimurium [4] = assay: Inhibition of activated MeIQ-induced SOS response to alteration in DNA synthesis in Salmonella Typhimurium TA1535 carrying pSK1002 containing umuC'-lacZ fused gene at 0.6 mM; format: functional, Salmonella enterica subsp. enterica serovar Typhimurium; parameters: scale not given: the % may be the effect or the level left; summary of the method: as §1
Salmonella typhimurium [5] = assay: Inhibition of MeIQ-induced SOS response to alteration in DNA synthesis in Salmonella Typhimurium TA1535 carrying pSK1002 containing umuC'-lacZ fused gene; format: functional, Salmonella enterica subsp. enterica serovar Typhimurium; conditions: Salmonella enterica, read-out: ID50 (the source's name); summary of the method: as §1
Salmonella typhimurium [6] = assay: Antimutagenic activity in Salmonella Typhimurium TA1535 carrying pSK1002 containing umuC'-lacZ fused gene assessed as suppression of activated Trp-P-1-induced SOS response to alteration in DNA synthesis at 0.6 mM measured by beta-galactosidase activity by Umu test; format: functional, Salmonella enterica subsp. enterica serovar Typhimurium; summary of the method: as §1
Salmonella typhimurium [7] = assay: Antimutagenic activity in Salmonella Typhimurium TA1535 carrying pSK1002 containing umuC'-lacZ fused gene assessed as suppression of Trp-P-1-induced SOS response to alteration in DNA synthesis at 0.3 mM measured by beta-galactosidase activity by Umu test; format: functional, Salmonella enterica subsp. enterica serovar Typhimurium; summary of the method: as §1
Salmonella typhimurium [8] = assay: Antimutagenic activity in Salmonella Typhimurium TA1535 carrying pSK1002 containing umuC'-lacZ fused gene assessed as suppression of activated MeIQ-induced SOS response to alteration in DNA synthesis at 0.05 mM measured by beta-galactosidase activity by Umu test; format: functional, Salmonella enterica subsp. enterica serovar Typhimurium; summary of the method: as §1
Salmonella typhimurium [9] = assay: Inhibition of activated Trp-P-1-induced SOS response to alteration in DNA synthesis in Salmonella Typhimurium TA1535 carrying pSK1002 containing umuC'-lacZ fused gene at 0.6 mM; format: functional, Salmonella enterica subsp. enterica serovar Typhimurium; parameters: scale not given: the % may be the effect or the level left; summary of the method: as §1
Salmonella typhimurium [10] = assay: Antimutagenic activity in Salmonella Typhimurium TA1535 carrying pSK1002 containing umuC'-lacZ fused gene assessed as suppression of 0.1 j/M2 UV light-induced SOS response to alteration in DNA synthesis at 0.1 mM measured by beta-galactosidase activity by Umu test; format: functional, Salmonella enterica subsp. enterica serovar Typhimurium; summary of the method: as §1
Salmonella typhimurium [11] = assay: Inhibition of Trp-P-1-induced SOS response to alteration in DNA synthesis in Salmonella Typhimurium TA1535 carrying pSK1002 containing umuC'-lacZ fused gene at 0.6 mM; format: functional, Salmonella enterica subsp. enterica serovar Typhimurium; parameters: scale not given: the % may be the effect or the level left; summary of the method: as §1
Salmonella typhimurium [12] = assay: Antimutagenic activity in Salmonella Typhimurium TA1535 carrying pSK1002 containing umuC'-lacZ fused gene assessed as suppression of MeIQ-induced SOS response to alteration in DNA synthesis at 0.3 mM measured by beta-galactosidase activity by Umu test; format: functional, Salmonella enterica subsp. enterica serovar Typhimurium; summary of the method: as §1
Salmonella typhimurium [13] = assay: Antimutagenic activity in Salmonella Typhimurium TA1535 carrying pSK1002 containing umuC'-lacZ fused gene assessed as suppression of 0.1 j/M2 UV light-induced SOS response to alteration in DNA synthesis at 0.3 mM measured by beta-galactosidase activity by Umu test; format: functional, Salmonella enterica subsp. enterica serovar Typhimurium; summary of the method: as §1
Salmonella typhimurium [14] = assay: Antimutagenic activity in Salmonella Typhimurium TA1535 carrying pSK1002 containing umuC'-lacZ fused gene assessed as suppression of MeIQ-induced SOS response to alteration in DNA synthesis at 0.6 mM measured by beta-galactosidase activity by Umu test; format: functional, Salmonella enterica subsp. enterica serovar Typhimurium; summary of the method: as §1
Salmonella typhimurium [15] = assay: Antimutagenic activity in Salmonella Typhimurium TA1535 carrying pSK1002 containing umuC'-lacZ fused gene assessed as suppression of Trp-P-1-induced SOS response to alteration in DNA synthesis at 0.05 mM measured by beta-galactosidase activity by Umu test; format: functional, Salmonella enterica subsp. enterica serovar Typhimurium; summary of the method: as §1
Salmonella typhimurium [16] = assay: Antimutagenic activity in Salmonella Typhimurium TA1535 carrying pSK1002 containing umuC'-lacZ fused gene assessed as suppression of MeIQ-induced SOS response to alteration in DNA synthesis at 0.05 mM measured by beta-galactosidase activity by Umu test; format: functional, Salmonella enterica subsp. enterica serovar Typhimurium; summary of the method: as §1
Salmonella typhimurium [17] = assay: Antimutagenic activity in Salmonella Typhimurium TA1535 carrying pSK1002 containing umuC'-lacZ fused gene assessed as suppression of furyfuramide-induced SOS response to alteration in DNA synthesis at 0.1 mM measured by beta-galactosidase activity by Umu test; format: functional, Salmonella enterica subsp. enterica serovar Typhimurium; summary of the method: as §1
Salmonella typhimurium [18] = assay: Antimutagenic activity in Salmonella Typhimurium TA1535 carrying pSK1002 containing umuC'-lacZ fused gene assessed as suppression of activated Trp-P-1-induced SOS response to alteration in DNA synthesis at 0.1 mM measured by beta-galactosidase activity by Umu test; format: functional, Salmonella enterica subsp. enterica serovar Typhimurium; summary of the method: as §1

COc1cc(-c2cc(=O)c3c(OC)c(OC)c(OC)c(OC)c3o2)ccc1O
IC50 (Salmonella typhimurium [1]): 160 µM
Activity (Salmonella typhimurium [2]): Active
Activity (Salmonella typhimurium [3]): Active
Activity (Salmonella typhimurium [4]): 58.2%
IC50 (Salmonella typhimurium [5]): 40 µM
Activity (Salmonella typhimurium [6]): 118.5 Miller_unit
Activity (Salmonella typhimurium [7]): 219.1 Miller_unit
Activity (Salmonella typhimurium [8]): 394 Miller_unit
Activity (Salmonella typhimurium [9]): 76.4%
Activity (Salmonella typhimurium [10]): 551.9 Miller_unit
Activity (Salmonella typhimurium [11]): 72.4%
Activity (Salmonella typhimurium [12]): 195.3 Miller_unit
Activity (Salmonella typhimurium [13]): 563.5 Miller_unit
Activity (Salmonella typhimurium [14]): 163.9 Miller_unit
Activity (Salmonella typhimurium [15]): 299.6 Miller_unit
Activity (Salmonella typhimurium [16]): 267.7 Miller_unit
Activity (Salmonella typhimurium [17]): 511.2 Miller_unit
Activity (Salmonella typhimurium [18]): 233.2 Miller_unit

— ChEMBL document CHEMBL1148948, “Biotransformation of nobiletin by Aspergillus niger and the antimutagenic activity of a metabolite, 4'-hydroxy-5,6,7,8,3'-pentamethoxyflavone” (2004)
